Experimental data published in ChEMBL document CHEMBL4354843, “Structure-Based Design of a Potent and Selective Covalent Inhibitor for SRC Kinase That Targets a P-Loop Cysteine” (J Med Chem, 2020).

Key:
[1] = target: Ribosomal protein S6 kinase alpha-2 (Homo sapiens) (UniProt Q15349); test: Binding affinity to wild-type human partial length C-terminal RSK3 kinase domain 2 (V403 to K700 residues) expressed in bacterial expression system assessed as residual binding level at 1 uM by Kinomescan method relative to control
[2] = target: Citron Rho-interacting kinase (Homo sapiens) (UniProt O14578); test: Binding affinity to wild-type human partial length CIT (M68 to E432 residues) expressed in bacterial expression system assessed as residual binding level at 1 uM by Kinomescan method relative to control
[3] = test system: Epidermal growth factor receptor (Homo sapiens), P00533 [G719S]; test: Binding affinity to human partial length EGFR G719S mutant (R669 to V1011 residues) expressed in bacterial expression system assessed as residual binding level at 1 uM by Kinomescan method relative to control
Outline: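 KinomeScan active site-directed competition binding panel (468 kinases), compound tested at 1 μM. Result expressed as remaining kinase signal versus DMSO control (percent of control).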

[4] = target: Serine/threonine-protein kinase pim-3 (Homo sapiens) (UniProt Q86V86); test: Binding affinity to wild-type human partial length PIM3 (G16 to A317 residues) expressed in bacterial expression system assessed as residual binding level at 1 uM by Kinomescan method relative to control
[5] = target: Mitogen-activated protein kinase kinase kinase 4 (Homo sapiens) (UniProt Q9Y6R4); test: Binding affinity to wild-type human partial length MAP3K4 (G1319 to E1608 residues) expressed in bacterial expression system assessed as residual binding level at 1 uM by Kinomescan method relative to control
[6] = target: MAP/microtubule affinity-regulating kinase 3 (Homo sapiens) (UniProt P27448); test: Binding affinity to wild-type human full length MARK3 (M1 to L729 residues) expressed in bacterial expression system assessed as residual binding level at 1 uM by Kinomescan method relative to control
Outline: (§1)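 KinomeScan, an active site-directed competition binding panel of 468 kinases. The test compound was at 1 μM. The readout is remaining kinase binding as a percentage of the DMSO control. Scores above 35% were treated as weak binding and not listed.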

[7] = target: Serine/threonine-protein kinase pim-1 (Homo sapiens) (UniProt P11309); test: Binding affinity to wild-type human partial length PIM1 (A15 to K313 residues) expressed in bacterial expression system assessed as residual binding level at 1 uM by Kinomescan method relative to control
[8] = target: Tyrosine-protein kinase JAK1 (Homo sapiens) (UniProt P23458); test: Binding affinity to wild-type human partial length JAK1 JH2 pseudokinase domain (R537 to D855 residues) expressed in mammalian expression system assessed as residual binding level at 1 uM by Kinomescan method relative to control
[9] = target: Myosin light chain kinase family member 4 (Homo sapiens) (UniProt Q86YV6); test: Binding affinity to wild-type human partial length MYLK4 (V79 to S380 residues) expressed in bacterial expression system assessed as residual binding level at 1 uM by Kinomescan method relative to control
[10] = target: Dual specificity mitogen-activated protein kinase kinase 1 (Homo sapiens) (UniProt Q02750); test: Binding affinity to wild-type human full length MEK1 (M1 to V393 residues) expressed in mammalian expression system assessed as residual binding level at 1 uM by Kinomescan method relative to control; outline: as §1
[11] = target: Activin receptor type-1 (Homo sapiens) (UniProt Q04771); test: Binding affinity to wild-type human ACVR1 (C188 to C509 residues) expressed in bacterial expression system assessed as residual binding level at 1 uM by Kinomescan method relative to control
Outline: (§2)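 Active-site-directed KinomeScan competition binding panel covering 468 kinases, compound tested at 1 μM. Each readout is the kinase signal remaining with compound, expressed as a percentage of the DMSO control. […]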

[12] = target: Serine/threonine-protein kinase Nek4 (Homo sapiens) (UniProt P51957); test: Binding affinity to wild-type human full length NEK4 (M1 to F841 residues) expressed in mammalian expression system assessed as residual binding level at 1 uM by Kinomescan method relative to control; outline: as §1
[13] = target: Mitogen-activated protein kinase kinase kinase 11 (Homo sapiens) (UniProt Q16584); test: Binding affinity to wild-type human partial length MLK3 (I77 to W399 residues) expressed in bacterial expression system assessed as residual binding level at 1 uM by Kinomescan method relative to control
[14] = target: Ephrin type-A receptor 3 (Homo sapiens) (UniProt P29320); test: Binding affinity to wild-type human partial length EPHA3 (D604 to K889 residues) expressed in bacterial expression system assessed as residual binding level at 1 uM by Kinomescan method relative to control
Outline: (§3)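 Active-site-directed competition binding panel of 468 kinases (KinomeScan), compound at 1 μM. The read-out is kinase remaining bound, given as a percentage of the DMSO control. […]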

[15] = target: Receptor tyrosine-protein kinase erbB-4 (Homo sapiens) (UniProt Q15303); test: Binding affinity to wild-type human partial length ERBB4 (L690 to K994 residues) expressed in bacterial expression system assessed as residual binding level at 1 uM by Kinomescan method relative to control; outline: as §3
[16] = target: Serine/threonine-protein kinase MARK2 (Homo sapiens) (UniProt Q7KZI7); test: Binding affinity to wild-type human partial length MARK2 (M1 to R450 residues) expressed in bacterial expression system assessed as residual binding level at 1 uM by Kinomescan method relative to control
[17] = target: Ribosomal protein S6 kinase alpha-5 (Homo sapiens) (UniProt O75582); test: Binding affinity to wild-type human partial length N- terminal RPS6KA5 kinase domain 1 expressed in bacterial expression system assessed as residual binding level at 1 uM by Kinomescan method relative to control
[18] = target: Serine/threonine-protein kinase VRK2 (Homo sapiens) (UniProt Q86Y07); test: Binding affinity to wild-type human partial length VRK2 (M1 to T336 residues) expressed in mammalian expression system assessed as residual binding level at 1 uM by Kinomescan method relative to control
Outline: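 Active site-directed competition binding panel (KinomeScan, 468 kinases). Test compound at 1 μM. Read-out is kinase binding remaining versus DMSO control, expressed as percent of control. Scores above 35% are treated as weak binding.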

[19] = target: Tyrosine-protein kinase Tec (Homo sapiens) (UniProt P42680); test: Binding affinity to wild-type human partial length TEC (L341 to D620 residues) expressed in bacterial expression system assessed as residual binding level at 1 uM by Kinomescan method relative to control
[20] = target: Dual specificity protein kinase CLK1 (Homo sapiens) (UniProt P49759); test: Binding affinity to wild-type human full length CLK1 (M1 to I484 residues) expressed in bacterial expression system assessed as residual binding level at 1 uM by Kinomescan method relative to control; outline: as §2
[21] = target: Wee1-like protein kinase 2 (Homo sapiens) (UniProt P0C1S8); test: Binding affinity to wild-type human partial length WEE2 (M204 to K492 residues) expressed in bacterial expression system assessed as residual binding level at 1 uM by Kinomescan method relative to control

C=CC(=O)Nc1ccccc1Nc1nc(Nc2ccc(N3CCN(C)CC3)cc2)ncc1C(=O)Nc1c(C)cccc1Cl
Activity [1]: 100%
Activity [2]: 100%
Activity [3]: 95%
Activity [4]: 100%
Activity [5]: 65%
Activity [6]: 90%
Activity [7]: 100%
Activity [8]: 100%
Activity [9]: 100%
Activity [10]: 93%
Activity [11]: 100%
Activity [12]: 94%
Activity [13]: 100%
Activity [14]: 68%
Activity [15]: 6.6%
Activity [16]: 100%
Activity [17]: 100%
Activity [18]: 71%
Activity [19]: 95%
Activity [20]: 100%
Activity [21]: 100%
